Data on three molecules can be found in ChEMBL document CHEMBL3739259, “Defining Key Structural Determinants for the Pro-osteogenic Activity of Flavonoids” (J Nat Prod, 2015).

Calls of active or inactive are those of the source. The rule behind the calls is not given here.

Series [1] is described as follows: Cytotoxicity against human MSC assessed as cell viability at 5 uM treated for 3 days measured on day 4 by alamar blue assay (reference value: 97 to 100%). To be noted: MSC cells, read-out: Activity. A general note: Alamar Blue is a resazurin reagent that responds to reducing activity.
Series [2] is described as follows: Cytotoxicity against human MSC assessed as cell viability at 1 uM treated for 6 days measured on day 7 by alamar blue assay (reference value: 96 to 101%). To be noted: MSC cells, read-out: Activity.
Series [3] is described as follows: Induction of osteogenic differentiation in human MSC assessed as increase in ALP activity at 10 uM using p-NPP as substrate after 9 days by colorimetric method relative to control. Format: functional. A digest of the protocol:
(§1)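 ALP read on day 9 in passage-3 bone-marrow hMSCs cultured at high density in Os.D medium. Compound (1, 5 or 10 μM, 0.1% v/v DMSO final) was re-applied on days 0, 3 and 6. Colorimetric p-nitrophenyl phosphate method, normalised to time and cell number (pNP/min/20,000 cells). Expressed as % of untreated control; three independent triplicate experiments; one-way ANOVA versus vehicle.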

Series [4] is described as follows: Cytotoxicity against human MSC assessed as […] in cell number at 1 to 10 uM after 9 days by methylene blue staining based microscopy relative to control. To be noted: 216 h. The method in brief: (§2)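 Passage-3 bone-marrow hMSCs, high density in Os.D medium, dosed with 1, 5 or 10 μM compound (0.1% v/v DMSO final) on days 0, 3 and 6 with medium changes. Cell number measured on day 9 by methylene blue proliferation assay. Expressed as % of untreated control; three independent triplicate experiments, mean ± SEM, one-way ANOVA versus vehicle.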

Series [5] can be described thus: Induction of osteogenic differentiation in human MSC assessed as increase in ALP activity at 5 uM using p-NPP as substrate after 9 days by colorimetric method relative to control. Format: functional. The method in brief:
as §1

Series [6] is described as follows: Cytotoxicity against human MSC assessed as cell viability at 5 uM measured on day 1 by alamar blue assay (reference value: 97 to 101%). The settings on record: MSC cells, read-out: Activity.
Series [7] can be described thus: Cytotoxicity against human MSC assessed as cell viability at 5 uM treated for 6 days measured on day 7 by alamar blue assay (reference value: 96 to 101%). To be noted: MSC cells, read-out: Activity.
Series [8] in a line: Cytotoxicity against human MSC assessed as cell viability at 1 uM treated for 3 days measured on day 4 by alamar blue assay (reference value: 97 to 100%). To be noted: MSC cells, read-out: Activity.
Series [9] concerns MSC. As to the kind of experiment: Induction of osteogenic differentiation in human MSC assessed as increase in ALP activity using p-NPP as substrate after 9 days by colorimetric method. The format is functional. A digest of the protocol: as §1
Series [10] in a line: Cytotoxicity against human MSC assessed as cell viability at 10 uM measured on day 1 by alamar blue assay (reference value: 97 to 101%). The settings on record: MSC cells, read-out: Activity.
Series [11] relates to MSC. As to the kind of experiment: (§3) Induction of osteogenic differentiation in human MSC assessed as increase in ALP activity at 1 uM using p-NPP as substrate after 9 days by colorimetric method relative to control. Format: functional. A digest of the protocol:
as §1

Series [12] in a line: Cytotoxicity against human MSC assessed as cell viability at 1 uM measured on day 1 by alamar blue assay (reference value: 97 to 101%). The settings on record: MSC cells, read-out: Activity.
Series [13] in a line: Cytotoxicity against human MSC assessed as cell viability at 10 uM treated for 6 days measured on day 7 by alamar blue assay (reference value: 96 to 101%). The settings on record: MSC cells, read-out: Activity.
Series [14] is described as follows: Cytotoxicity against human MSC assessed as cell viability at 10 uM treated for 3 days measured on day 4 by alamar blue assay (reference value: 97 to 100%). The settings on record: MSC cells, read-out: Activity.
The nature of series [15]: Cytotoxicity against human MSC assessed as cell viability at 5 uM after 24 hrs measured on day 1 by alamar blue assay (reference value: […] +/- 1%). The settings on record: MSC cells, read-out: Activity.
Series [16] in a line: Cytotoxicity against human MSC assessed as cell viability at 5 uM treated for 6 days measured on day 7 by alamar blue assay (reference value: 98%). To be noted: MSC cells, read-out: Activity.
Series [17] in a line: Cytotoxicity against human MSC assessed as cell viability at 1 uM measured on day 1 by alamar blue assay (reference value: […] +/- 1%). To be noted: MSC cells, read-out: Activity.
Series [18] can be described thus: Cytotoxicity against human MSC assessed as cell viability at 1 uM treated for 3 days measured on day 4 by alamar blue assay (reference value: 100 +/- 1%). The settings on record: MSC cells, read-out: Activity.
Series [19] is described as follows: Cytotoxicity against human MSC assessed as decrease in cell number at 10 uM after 9 days by methylene blue staining based microscopy relative to control. The settings on record: 216 h. A digest of the protocol:
as §2

The nature of series [20]: Cytotoxicity against human MSC assessed as cell viability at 10 uM treated for 3 days measured on day 4 by alamar blue assay (reference value: 100 +/- 1%). To be noted: MSC cells, read-out: Activity.
Series [21] can be described thus: Cytotoxicity against human MSC assessed as cell viability at 10 uM treated for 6 days measured on day 7 by alamar blue assay (reference value: 98%). The settings on record: MSC cells, read-out: Activity.
Series [22] in a line: Cytotoxicity against human MSC assessed as cell viability at 5 uM treated for 3 days measured on day 4 by alamar blue assay (reference value: 100 +/- 1%). The settings on record: MSC cells, read-out: Activity.
Series [23] in a line: Cytotoxicity against human MSC assessed as decrease in cell number at 5 uM after 9 days by methylene blue staining based microscopy relative to control. The settings on record: 216 h. A digest of the protocol: as §2
A short description of series [24]: Decrease in ALP activity in human MSC using p-NPP as substrate at 5 uM after 9 days by colorimetric method relative to control. The format is functional. Also on record: Activity: scale not given: the % may be the effect or the level left. The method in brief:
as §1

Series [25] can be described thus: Cytotoxicity against human MSC assessed as cell viability at 1 uM treated for 6 days measured on day 7 by alamar blue assay (reference value: 98%). To be noted: MSC cells, read-out: Activity.
A short description of series [26]: Cytotoxicity against human MSC assessed as cell viability at 10 uM after 24 hrs measured on day 1 by alamar blue assay (reference value: […] +/- 1%). The settings on record: MSC cells, read-out: Activity.
Series [27] in a line: Decrease in ALP activity in human MSC using p-NPP as substrate at 10 uM after 9 days by colorimetric method relative to control. The format is functional. Also on record: Activity: scale not given: the % may be the effect or the level left. A digest of the protocol:
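Passage-3 bone-marrow hMSCs from healthy donors, cultured at high density in osteogenic (Os.D) medium; compound given at days 0, 3 and 6 with media change every 3 days, final 0.1% (v/v) DMSO; vehicle, 50 nM calcitriol and untreated controls. Day-9 ALP by para-nitrophenyl phosphate colorimetry, normalised to time and cell number (methylene blue); % of untreated control, 3 independent triplicate experiments ± SEM.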

Series [28] in a line: Induction of matrix mineralization in human MSC assessed as increase in calcium deposition across cell monolayer at 10 uM after 20 days by Alizarin red S staining based microscopy relative to control. Format: functional.
Series [29] in a line: as §3. Format: functional. A digest of the protocol:
as §1

Consider `O=c1c(O)c(-c2ccc(O)cc2)oc2cc(O)cc(O)c12` [KAEMPFEROL], for which the viability at 72 h, 5 µM in [1] was 98%. Besides, in [2], the viability at 144 h, 1 µM amounted to 100%. Further, the Activity in [3] is 268%; in series [4], “Toxic”; in [5], 237%; in [9], “Dose-dependent effect”. For the same molecule, the “fold change (FC)” value in series [3] is 1.32; in series [5] it was 1.52. Also, the viability at 1 day, 5 µM in series [6] is 104%. For the same molecule, the viability at 144 h, 5 µM in series [7] amounted to 100%. Besides, the viability at 72 h, 1 µM in series [8] is 97%. The viability at 1 day, 10 µM in [10] stood at 104%. Moreover, the result in series [11] was inactive. For the same molecule, in [12], the viability at 1 day, 1 µM worked out at 96%. For the same molecule, the viability at 144 h, 10 µM in series [13] was 97%. Also, the viability at 72 h, 10 µM in series [14] came out at 98%.

Take `O=c1cc(-c2cc(O)c(O)c(O)c2)oc2cc(O)cc(O)c12` [TRICETIN]: in series [15], the viability at 24 h, 5 µM is 106%. For the same molecule, the viability at 144 h, 5 µM in series [16] came out at 94%. Also, the viability at 1 day, 1 µM in [17] was determined as 108%. Also, the viability at 72 h, 1 µM in series [18] amounted to 99%. Further, the “fold change (FC)” value is recorded as 0.47 in [19] and 0.68 in series [23]. Further, the viability at 72 h, 10 µM in series [20] amounted to 95%. Also, the viability at 144 h, 10 µM in series [21] is 94%. Further, in series [22], the viability at 72 h, 5 µM is 95%. Besides, the values for the Activity in series [24] and in series [27] were 99% and 79%, respectively. In [25], the viability at 144 h, 1 µM worked out at 97%. In addition, in series [26], the viability at 24 h, 10 µM came out at 104%. Moreover, the outcome in series [11] was inactive.

Regarding `COc1ccc(-c2oc3cc(O)cc(O)c3c(=O)c2O)cc1` [KAEMPFERIDE], in series [15], the viability at 24 h, 5 µM is 112%. The viability at 144 h, 5 µM in series [16] was found to be 98%. The viability at 1 day, 1 µM in series [17] worked out at 112%. The viability at 72 h, 1 µM in series [18] stood at 95%. Further, the Activity result in series [19] is “Non-toxic”; in series [3] it was 281%; in series [5], 237%; in series [9] it was “Dose-dependent effect”; in series [29], 143%. For the same molecule, in series [28], the “fold change (FC)” value was 3.17. For the same molecule, in series [20], the viability at 72 h, 10 µM was 95%. Besides, the viability at 144 h, 10 µM in [21] came to 99%. For the same molecule, the viability at 72 h, 5 µM in [22] came out at 95%. Further, the viability at 144 h, 1 µM in series [25] was determined as 97%. Further, the viability at 24 h, 10 µM in [26] turned out to be 111%.
